In assay [1] the target is NAD-dependent protein deacylase sirtuin-5, mitochondrial (Homo sapiens, UniProt Q9NXA8). The assay is described as follows: Inhibition of human SIRT5 deacetylation activity using H3K9Ac as substrate preincubated for 15 mins in presence of NAD+ followed by substrate addition by HPLC analysis. In outline:
(§1)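 In vitro sirtuin reaction mixture with compound at a range of concentrations. Compound was preincubated with NAD+ and the enzyme before the substrate peptide was added. IC50 taken from the concentration series.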

Assay [2] deals with T1, Protein cereblon/NAD-dependent protein deacetylase sirtuin-2 (Homo sapiens) (UniProt Q8IXJ6+Q96SW2). The assay is described as follows: Protac activity at CRBN/SIRT2 in human MCF7 cells assessed as SIRT2 degradation at 5 to 10 uM after 48 hrs by immunoblot analysis. The class given is cell-based. The settings on record: dose microM 5-10, time 48.0 hrs. The essentials: (§2)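 Cells exposed to compound at the indicated concentrations for 48 h. SIRT1, SIRT2 and SIRT3 levels were read by immunoblot.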
T1 sequence (Q96SW2 whole entry, looked up, one chain of several): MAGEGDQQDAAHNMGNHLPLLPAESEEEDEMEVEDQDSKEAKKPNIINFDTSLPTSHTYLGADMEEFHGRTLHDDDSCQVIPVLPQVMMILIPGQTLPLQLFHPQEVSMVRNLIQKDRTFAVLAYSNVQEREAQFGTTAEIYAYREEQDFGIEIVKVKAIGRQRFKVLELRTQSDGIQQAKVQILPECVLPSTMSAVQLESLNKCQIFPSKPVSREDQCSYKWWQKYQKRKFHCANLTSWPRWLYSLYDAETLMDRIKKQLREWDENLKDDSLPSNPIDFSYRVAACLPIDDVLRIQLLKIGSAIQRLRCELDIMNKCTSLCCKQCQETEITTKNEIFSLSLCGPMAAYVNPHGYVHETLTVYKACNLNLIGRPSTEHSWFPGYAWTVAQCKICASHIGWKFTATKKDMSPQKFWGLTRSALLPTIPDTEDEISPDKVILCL

In assay [3] the target is T1, Protein cereblon/NAD-dependent protein deacetylase sirtuin-2 (Homo sapiens). In words: Protac activity at CRBN/SIRT2 in human BT549 cells assessed as SIRT2 degradation at 5 to 10 uM after 48 hrs by immunoblot analysis. The format is cell-based. The settings on record: BT-549, dose microM 5-10, time 48.0 hrs. The essentials:
as §2

The next assay has as its system MCF7. The assay is described as follows: Cytotoxicity against human MCF7 cells assessed as reduction in cell viability after 72 hrs. The class given is functional, cell-based. In outline:
(§3)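 Cells incubated with compound or thalidomide for 72 h; cell viability read out at the end of exposure.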

The subject of the next assay is MDA-MB-231. In words: Cytotoxicity against human MDA-MB-231 cells assessed as reduction in cell viability after 72 hrs. The class given is functional, cell-based. The essentials:
as §3

The target of assay [4] is T1, Protein cereblon/NAD-dependent protein deacetylase sirtuin-2 (Homo sapiens). In words: Protac activity at CRBN/SIRT2 in human HEK293T cells stably expressing flag-tagged K-Ras4a assessed as inhibition of SIRT2 defatty-acylation at 10 uM incubated for 42 hrs followed by Alkyne-14 addition and measured after 6 hrs by immunoprecipitation based assay. The class given is cell-based. The settings on record: HEK-293T. The essentials:
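HEK 293T cells stably expressing Flag-tagged K-Ras4a-G12V were treated for 42 h, then labelled with 50 μM Alk-14 for a further 6 h. K-Ras4a was immunoprecipitated via Flag, and a fluorescent dye was attached by click chemistry. NH2OH removed cysteine fatty acylation. Lysine fatty acylation was read by in-gel fluorescence and quantified relative to DMSO.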

The target in assay [5] is NAD-dependent protein deacylase sirtuin-6 (Homo sapiens, UniProt Q8N6T7). In words: Inhibition of human SIRT6 deacetylation activity using H3K9Ac as substrate preincubated for 15 mins in presence of NAD+ followed by substrate addition by HPLC analysis. In outline: as §1
Chain of NAD-dependent protein deacylase sirtuin-6 (Q8N6T7 whole entry): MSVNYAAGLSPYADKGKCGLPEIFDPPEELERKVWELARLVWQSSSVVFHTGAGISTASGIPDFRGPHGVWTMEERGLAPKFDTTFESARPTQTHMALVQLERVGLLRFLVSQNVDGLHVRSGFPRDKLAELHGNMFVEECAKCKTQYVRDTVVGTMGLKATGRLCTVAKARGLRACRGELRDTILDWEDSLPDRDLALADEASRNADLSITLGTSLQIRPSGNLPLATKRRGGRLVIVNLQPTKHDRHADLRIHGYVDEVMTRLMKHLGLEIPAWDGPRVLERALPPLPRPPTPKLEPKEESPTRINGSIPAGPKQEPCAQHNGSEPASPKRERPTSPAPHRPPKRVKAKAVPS
Assay [6] deals with T2, NAD-dependent protein deacetylase sirtuin-3, mitochondrial (Homo sapiens, UniProt Q9NTG7).
T2 sequence (Q9NTG7 whole entry): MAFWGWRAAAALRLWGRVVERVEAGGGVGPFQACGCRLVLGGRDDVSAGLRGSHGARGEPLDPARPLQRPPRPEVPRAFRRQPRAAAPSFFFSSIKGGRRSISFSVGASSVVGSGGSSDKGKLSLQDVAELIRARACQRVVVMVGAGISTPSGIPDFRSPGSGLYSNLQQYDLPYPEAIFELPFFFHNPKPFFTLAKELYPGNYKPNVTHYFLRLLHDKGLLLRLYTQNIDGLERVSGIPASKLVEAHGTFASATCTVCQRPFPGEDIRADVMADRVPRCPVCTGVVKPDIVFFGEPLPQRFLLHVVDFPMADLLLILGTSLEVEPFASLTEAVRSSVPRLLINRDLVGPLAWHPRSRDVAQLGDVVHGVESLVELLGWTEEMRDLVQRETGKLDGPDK
In words: Inhibition of human SIRT3 deacetylation activity using H3K9Ac as substrate preincubated for 15 mins in presence of NAD+ followed by substrate addition by HPLC analysis. The essentials: as §1

For assay [7], the target named is T1, Protein cereblon/NAD-dependent protein deacetylase sirtuin-2 (Homo sapiens). In words: Protac activity at CRBN/SIRT2 in human MCF7 cells assessed as SIRT2 degradation at 5 uM by immunoblot analysis. The format is cell-based. A general note: In western blotting, separated proteins are transferred to a membrane and probed.
Assay [8] concerns the target T3, NAD-dependent protein deacetylase sirtuin-2 (Homo sapiens, UniProt Q8IXJ6).
T3 sequence (Q8IXJ6 whole entry): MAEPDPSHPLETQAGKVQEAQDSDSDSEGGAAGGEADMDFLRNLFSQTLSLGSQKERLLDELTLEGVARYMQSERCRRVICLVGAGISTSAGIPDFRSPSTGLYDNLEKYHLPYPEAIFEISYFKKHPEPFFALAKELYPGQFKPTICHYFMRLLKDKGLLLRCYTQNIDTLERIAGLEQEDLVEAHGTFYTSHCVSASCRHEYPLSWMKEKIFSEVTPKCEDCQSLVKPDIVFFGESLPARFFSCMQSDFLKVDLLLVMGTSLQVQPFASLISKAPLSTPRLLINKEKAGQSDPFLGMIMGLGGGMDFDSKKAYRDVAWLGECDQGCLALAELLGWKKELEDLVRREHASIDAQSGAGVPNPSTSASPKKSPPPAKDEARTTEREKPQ
In words: Inhibition of human SIRT2 defatty-acylation activity using peptide substrate in presence of NAD+ by HPLC analysis.

Assay [9] addresses T4, Protein cereblon/NAD-dependent protein deacetylase sirtuin-3, mitochondrial (Homo sapiens) (UniProt Q9NTG7+Q96SW2). In words: Protac activity at CRBN/SIRT3 in human MCF7 cells assessed as SIRT3 degradation at 5 to 10 uM after 48 hrs by immunoblot analysis. The settings on record: dose microM 5-10, time 48.0 hrs. The class given is cell-based. In outline:
(§4)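 MCF7 or BT-549 cells exposed to inhibitor at the indicated concentrations for 48 h; SIRT1, SIRT2 and SIRT3 levels read by immunoblot.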

Assay [10] has as its target T3, NAD-dependent protein deacetylase sirtuin-2. In words: Inhibition of human SIRT2 deacetylation activity using H3K9Ac as substrate in presence of NAD+ by HPLC analysis.
For assay [11], the target named is T1, Protein cereblon/NAD-dependent protein deacetylase sirtuin-2 (Homo sapiens). In words: Protac activity at CRBN/SIRT2 in human MDA-MB-231 cells assessed as SIRT2 degradation after 48 hrs by immunoblot analysis. The class given is cell-based. The essentials:
(§5)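 In MDA-MB-231 and MDA-MB-468 cells, SIRT2 was assessed by immunoblot after compound treatment.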

Assay [12] concerns the target T4, Protein cereblon/NAD-dependent protein deacetylase sirtuin-3, mitochondrial (Homo sapiens). In words: Protac activity at CRBN/SIRT3 in human BT549 cells assessed as SIRT3 degradation at 5 to 10 uM after 48 hrs by immunoblot analysis. The format is cell-based. The settings on record: BT-549, dose microM 5-10, time 48.0 hrs. In outline: as §4
The target in assay [13] is T3, NAD-dependent protein deacetylase sirtuin-2. In words: Inhibition of human SIRT2 defatty-acylation activity using peptide substrate preincubated in presence of NAD+ followed by substrate addition by HPLC analysis. The essentials: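 SIRT2 defatty-acylase reaction with compound at a range of concentrations. Compound was preincubated with NAD+ and SIRT2 before the peptide substrate was added. IC50 derived from the dose series.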

Assay [14] concerns the target T5, NAD-dependent protein deacetylase sirtuin-1 (Homo sapiens, UniProt Q96EB6).
T5 sequence (Q96EB6 whole entry): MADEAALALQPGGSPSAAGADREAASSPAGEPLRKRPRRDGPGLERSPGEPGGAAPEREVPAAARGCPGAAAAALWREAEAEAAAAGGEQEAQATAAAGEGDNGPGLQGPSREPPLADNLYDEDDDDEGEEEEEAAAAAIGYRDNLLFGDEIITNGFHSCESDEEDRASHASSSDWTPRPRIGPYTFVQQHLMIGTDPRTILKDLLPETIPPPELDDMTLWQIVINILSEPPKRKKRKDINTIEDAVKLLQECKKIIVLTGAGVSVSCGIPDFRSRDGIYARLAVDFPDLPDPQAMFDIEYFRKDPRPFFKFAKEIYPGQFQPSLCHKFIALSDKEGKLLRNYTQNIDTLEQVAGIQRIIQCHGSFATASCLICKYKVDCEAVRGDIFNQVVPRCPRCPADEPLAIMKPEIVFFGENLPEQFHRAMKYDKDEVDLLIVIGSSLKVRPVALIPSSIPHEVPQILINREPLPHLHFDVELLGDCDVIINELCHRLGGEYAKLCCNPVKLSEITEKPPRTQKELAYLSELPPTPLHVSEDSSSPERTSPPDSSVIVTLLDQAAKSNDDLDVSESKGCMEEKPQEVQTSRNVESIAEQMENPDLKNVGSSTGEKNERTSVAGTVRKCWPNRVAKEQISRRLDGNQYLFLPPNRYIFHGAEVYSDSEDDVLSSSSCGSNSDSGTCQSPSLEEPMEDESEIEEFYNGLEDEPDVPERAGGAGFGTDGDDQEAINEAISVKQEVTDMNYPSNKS
In words: Inhibition of human SIRT1 deacetylation activity using H3K9Ac as substrate preincubated for 15 mins in presence of NAD+ followed by substrate addition by HPLC analysis. In outline: as §1

Assay [15] has as its target T1, Protein cereblon/NAD-dependent protein deacetylase sirtuin-2 (Homo sapiens). In words: Protac activity at CRBN/SIRT2 in human MDA-MB-468 cells assessed as SIRT2 degradation after 48 hrs by immunoblot analysis. The format is cell-based. The essentials:
as §5

Assay [16] deals with T6, Protein cereblon/NAD-dependent protein deacetylase sirtuin-1 (Homo sapiens) (UniProt Q96EB6+Q96SW2). The assay is described as follows: Protac activity at CRBN/SIRT1 in human MCF7 cells assessed as SIRT1 degradation at 5 to 10 uM after 48 hrs by immunoblot analysis. The class given is cell-based. The settings on record: dose microM 5-10, time 48.0 hrs. The essentials: as §4
T6 sequence (Q96SW2 whole entry, looked up, one chain of several): as the sequence (Q96SW2 whole entry, looked up, one chain of several) above

Assay [17] concerns the target T6, Protein cereblon/NAD-dependent protein deacetylase sirtuin-1 (Homo sapiens). The assay is described as follows: Protac activity at CRBN/SIRT1 in human BT549 cells assessed as SIRT1 degradation at 5 to 10 uM after 48 hrs by immunoblot analysis. The format is cell-based. The settings on record: BT-549, dose microM 5-10, time 48.0 hrs. The essentials: as §4
Assay [18] deals with T3, NAD-dependent protein deacetylase sirtuin-2. In words: Inhibition of human SIRT2 deacetylation activity using H3K9Ac as substrate preincubated for 15 mins in presence of NAD+ by HPLC analysis. In outline: as §1
For assay [19], the target named is T1, Protein cereblon/NAD-dependent protein deacetylase sirtuin-2 (Homo sapiens). In words: Protac activity at CRBN/SIRT2 in human MCF7 cells assessed as SIRT2 degradation at 10 uM by immunoblot analysis. The format is cell-based. The settings on record: TDE = time-dependent effect. In outline:
(§6)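 MCF7 cells treated at a fixed concentration (10 or 25 μM) and harvested at several incubation times; SIRT2 level read by immunoblot.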

The species entered for the next assay is Homo sapiens. The assay is described as follows: Selectivity ratio of IC50 for inhibition of human SIRT1 deacetylation activity to IC50 for inhibition of human SIRT2 deacetylation activity. The essentials:
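Ratio of SIRT1 deacetylase IC50 to SIRT2 deacetylase IC50, both measured with compound, NAD+ and enzyme preincubated before peptide substrate addition.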

Assay [20] has as its target T1, Protein cereblon/NAD-dependent protein deacetylase sirtuin-2 (Homo sapiens). In words: Protac activity at CRBN/SIRT2 in human MCF7 cells assessed as SIRT2 degradation at 25 uM by immunoblot analysis. The class given is cell-based. In outline: as §6

pIC50: −log10 of the molar value. Calls of active or inactive are those of the source. The calls are words filed in the database; no cut-off is given here. A value given as a limit tells only on which side of the number the result lay.

Chain of NAD-dependent protein deacylase sirtuin-5, mitochondrial (Q9NXA8 whole entry): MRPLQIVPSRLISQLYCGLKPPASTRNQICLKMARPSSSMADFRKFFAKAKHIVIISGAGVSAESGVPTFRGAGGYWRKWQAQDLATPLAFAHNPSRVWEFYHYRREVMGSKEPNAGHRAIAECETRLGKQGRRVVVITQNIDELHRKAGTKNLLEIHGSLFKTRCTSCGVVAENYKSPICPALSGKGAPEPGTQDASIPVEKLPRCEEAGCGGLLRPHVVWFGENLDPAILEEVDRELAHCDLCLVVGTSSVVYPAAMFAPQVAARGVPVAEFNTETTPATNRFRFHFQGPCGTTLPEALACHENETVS
T4 sequence (Q96SW2 whole entry, looked up, one chain of several): as the sequence (Q96SW2 whole entry, looked up, one chain of several) above

By pIC50 is commonly meant the IC50 on a negative log10 scale, so that one unit is a factor of ten. For the compound `CCCCCCCCCCCCCC(=S)NCCCC[C@H](NC(=O)OCc1ccccc1)C(=O)Nc1ccccc1`, the pIC50 in [1], in assay [5] and in assay [6] was less than 4.08 in each case. In addition, the outcome in [2], in [3] and in assay [4] was inactive. Moreover, the result in the assay with MCF7 and with MDA-MB-231 was Active.

As to `CCCCCCCCCCCCCC(=S)NCCCC[C@H](NC(=O)CCOCCOCCOCCOCCNc1cccc2c1C(=O)N(C1CCC(=O)N(C)C1=O)C2=O)C(=O)Nc1ccccc1` (some centres undefined), the result in [7] was inactive.

Regarding `O=C(O)CCOCCOCCOCCOCCNc1cccc2c1C(=O)N(C1CCC(=O)NC1=O)C2=O` (centres undefined), the outcome in assay [7] was inactive.

As for `CCCCCCCCCCCCCC(=S)NCCCC[C@H](NC(=O)CCOCCOCCNc1cccc2c1C(=O)N(C1CCC(=O)NC1=O)C2=O)C(=O)Nc1ccccc1` (some centres undefined), the pIC50 was less than 4.08 in [8]; 6.92 in assay [10]; less than 4.08 in [1]; 6.77 in assay [13]; 4.43 in [14]; 7.16 in assay [18]. In addition, the pIC50 in assay [5] and in [6] was less than 4.08 throughout. In addition, the result in assay [9], in assay [12], in assay [16], in assay [17] and in assay [20] was inactive. In addition, the result in assay [11], in [2], in [3] and in assay [15] was Active. For the same compound, the Activity result in assay [19] is “Tde”. Also, the Ratio IC50 in the assay filed under Homo sapiens amounted to 500.

(Values after ChEMBL document CHEMBL4725483, “Simultaneous Inhibition of SIRT2 Deacetylase and Defatty-Acylase Activities via a PROTAC Strategy” (ACS Med Chem Lett, 2020).)
